Tests used:
[1] = molecular target: T1, C-C chemokine receptor type 5 (Homo sapiens, UniProt P51681); test: Inhibition of CCR5 (unknown origin) expressed in CHO cells assessed as inhibition of RANTES-induced intracellular Ca2+ mobilization after 10 mins by Fluo-4 AM staining-based fluorescence assay; format: functional, cell-based
[2] = test system: HEK293; test: Cytotoxicity against HEK293 cells at 50 uM after 7 hrs by CCK-8 assay; format: cell-based; settings: human, hek293, 7 h
Procedure, shortened: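 HEK293 cells at 5000 cells/well preincubated 24 h at 37 °C in 5% CO2, then exposed to compound for 7 h. CCK-8 reagent added, plates incubated a further 2 h at 37 °C, and absorbance read at […].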

[3] = test system: Human immunodeficiency virus 1; test: Antiviral activity against HIV-1 infected in human SupT1 cells assessed as inhibition of viral infectivity after 48 hrs by luciferase reporter gene assay; format: functional, organism-based; settings: Human immunodeficiency virus 1, SUP-T1, 48 h
Procedure, shortened: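 Pseudovirions made by co-transfecting 293T cells with pNL-Luc-E- and pENV-R5. Supernatant collected at 48 h, filtered, and capsid protein quantified by p24 antigen-capture ELISA. SupT1 cells (1 × 10^5) infected with supernatant in the presence of compound, lysed 48 h post-infection, and firefly luciferase activity measured.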

[4] = Oral bioavailability in Sprague-Dawley rat at 25 mg/kg; format: ADME, organism-based; settings: in vivo
[5] = Half life in Sprague-Dawley rat at 25 mg/kg, po; format: ADME, organism-based; parameters: dose 25 mg/kg, route oral; settings: in vivo
[6] = Half life in Sprague-Dawley rat at 4 mg/kg, iv; format: ADME, organism-based; parameters: dose 4 mg/kg, route intravenous; settings: in vivo
[7] = Plasma clearance in Sprague-Dawley rat at 4 mg/kg, iv; format: ADME, organism-based; parameters: dose 4 mg/kg, route intravenous
[8] = Plasma clearance in Sprague-Dawley rat at 25 mg/kg, po; format: ADME, organism-based; parameters: dose 25 mg/kg, route oral
[9] = AUC (0 to 24 hrs) in Sprague-Dawley rat at 4 mg/kg, iv; format: ADME, organism-based; parameters: time < 24 hr, dose 4 mg/kg, route intravenous; settings: plasma
[10] = molecular target: hERG (KCNH2) (Homo sapiens, UniProt Q12809); test: Inhibition of human ERG at 3 uM by patch clamp assay
Chain of hERG (KCNH2) (Q12809 whole entry): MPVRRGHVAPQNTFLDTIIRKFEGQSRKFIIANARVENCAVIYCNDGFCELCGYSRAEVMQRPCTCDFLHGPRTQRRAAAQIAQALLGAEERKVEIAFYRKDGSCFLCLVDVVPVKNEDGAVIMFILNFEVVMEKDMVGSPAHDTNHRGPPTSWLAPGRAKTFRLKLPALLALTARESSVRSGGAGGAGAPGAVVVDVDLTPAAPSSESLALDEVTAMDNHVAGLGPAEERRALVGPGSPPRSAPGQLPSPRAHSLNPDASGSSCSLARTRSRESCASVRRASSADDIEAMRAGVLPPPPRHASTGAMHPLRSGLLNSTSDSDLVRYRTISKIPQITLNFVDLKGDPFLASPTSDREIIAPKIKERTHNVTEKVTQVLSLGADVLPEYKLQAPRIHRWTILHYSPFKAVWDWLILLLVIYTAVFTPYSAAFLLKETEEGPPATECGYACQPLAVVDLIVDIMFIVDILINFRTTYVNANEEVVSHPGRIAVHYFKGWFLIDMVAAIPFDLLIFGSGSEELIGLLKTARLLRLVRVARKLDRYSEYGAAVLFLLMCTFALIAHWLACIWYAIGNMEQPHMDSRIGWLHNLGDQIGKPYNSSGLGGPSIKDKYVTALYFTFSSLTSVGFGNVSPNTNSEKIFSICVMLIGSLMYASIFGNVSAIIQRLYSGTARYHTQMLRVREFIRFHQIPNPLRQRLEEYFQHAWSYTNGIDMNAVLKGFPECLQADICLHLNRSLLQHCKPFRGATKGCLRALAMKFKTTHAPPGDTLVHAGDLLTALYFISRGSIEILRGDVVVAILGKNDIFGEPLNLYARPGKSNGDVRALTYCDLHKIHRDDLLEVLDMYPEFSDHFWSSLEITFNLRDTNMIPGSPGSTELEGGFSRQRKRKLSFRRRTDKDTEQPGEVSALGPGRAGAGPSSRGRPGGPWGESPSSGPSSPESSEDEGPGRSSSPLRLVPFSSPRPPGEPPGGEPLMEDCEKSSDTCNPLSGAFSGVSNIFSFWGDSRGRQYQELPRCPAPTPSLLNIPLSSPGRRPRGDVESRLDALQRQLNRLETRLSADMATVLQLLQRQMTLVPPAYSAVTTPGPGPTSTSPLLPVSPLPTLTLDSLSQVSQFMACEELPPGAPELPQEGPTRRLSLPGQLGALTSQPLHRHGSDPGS

[11] = test system: Rattus norvegicus; test: Volume of distribution at steady state in Sprague-Dawley rat at 25 mg/kg, po; format: ADME, organism-based; parameters: dose 25 mg/kg, route oral; settings: in vivo
[12] = AUC (0 to 24 hrs) in Sprague-Dawley rat at 25 mg/kg, po; format: ADME, organism-based; parameters: time < 24 hr, dose 25 mg/kg, route oral; settings: plasma
[13] = Volume of distribution at steady state in Sprague-Dawley rat at 4 mg/kg, iv; format: ADME, organism-based; parameters: dose 4 mg/kg, route intravenous; settings: in vivo, read-out: Vdss
[14] = molecular target: T1, C-C chemokine receptor type 5; test: Antagonist activity at CCR5 (unknown origin) expressed in CHO cell membranes assessed as inhibition of RANTES-stimulated [35S]-GTPgammaS binding after 1 hr by liquid scintillation counting analysis; format: functional

T1 sequence (P51681 whole entry): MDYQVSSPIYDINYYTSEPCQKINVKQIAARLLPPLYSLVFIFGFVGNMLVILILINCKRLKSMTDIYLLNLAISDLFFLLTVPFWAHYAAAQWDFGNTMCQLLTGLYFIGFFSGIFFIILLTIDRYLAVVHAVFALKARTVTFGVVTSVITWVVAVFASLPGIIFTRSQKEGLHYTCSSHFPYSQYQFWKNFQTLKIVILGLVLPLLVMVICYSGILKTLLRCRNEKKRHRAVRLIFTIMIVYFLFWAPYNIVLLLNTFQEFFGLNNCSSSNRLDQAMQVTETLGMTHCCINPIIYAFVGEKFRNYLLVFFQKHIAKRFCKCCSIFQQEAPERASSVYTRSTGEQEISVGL

CC(=O)N1CCC(C(=O)N(CCCN2CCC(C(=O)NCCc3ccc(F)cc3)CC2)c2cccc(Cl)c2)CC1
IC50 [1]: 197 nM
Activity [2]: Non-toxic

CC(=O)N1CCC(C(=O)N(CCCN2CCC(C(=O)NCc3ccc(F)cc3)CC2)c2cccc(Cl)c2)CC1
IC50 [1]: 35.5 nM
Activity [2]: Non-toxic

CC(=O)N1CCC(C(=O)N(CCCN2CCC(C(=O)NCCc3ccccc3)CC2)c2cccc(Cl)c2)CC1
IC50 [1]: 76 nM
Activity [2]: Non-toxic

CCN(Cc1ccc(C)cc1)C(=O)C1CCN(CCCN(C(=O)C2CCN(C(C)=O)CC2)c2cccc(Cl)c2)CC1
IC50 [1]: 202 nM
Activity [2]: Non-toxic

Cc1nnc(C(C)C)n1[C@H]1C[C@H]2CC[C@@H](C1)N2CC[C@H](NC(=O)C1CCC(F)(F)CC1)c1ccccc1 [MARAVIROC]
IC50 [3]: 1.1 nM

CC(=O)N1CCC(C(=O)N(CCCN2CCC(C(=O)N(C)Cc3ccccc3)CC2)c2cccc(Cl)c2)CC1
IC50 [1]: 64.1 nM
Activity [2]: Non-toxic

CCN(Cc1ccccc1)C(=O)C1CCN(CCCN(C(=O)C2CCN(C(C)=O)CC2)c2cccc(Cl)c2)CC1
IC50 [1]: 525 nM
Activity [2]: Non-toxic

CC(=O)N1CCC(C(=O)N(CCCN2CCC(C(=O)NCc3ccccc3)CC2)c2cccc(Cl)c2)CC1
IC50 [3]: 73 nM
bioavailability [4]: 15%
half-life [5]: 42.6 min
half-life [6]: 44.4 min
IC50 [1]: 25.7 nM
clearance [7]: 20.8 mL/min/kg
Activity [2]: Non-toxic
CL/F [8]: 148 mL/min/kg
AUC(0-t) at 24 h [9]: 3250 ng·h/mL
inhibition at 3 µM [10]: 15.2%
Vdss [11]: 8.99 L/kg
AUC(0-t) at 24 h [12]: 3130 ng·h/mL
Vd [13]: 1.23 L/kg

CC(=O)N1CCC(C(=O)N(CCCN2CCC(C(=O)Nc3ccccc3)CC2)c2cccc(Cl)c2)CC1
IC50 [1]: > 1000 nM
Activity [2]: Non-toxic

CCN(CCc1ccc(Cl)cc1)C(=O)C1CCN(CCCN(C(=O)C2CCN(C(C)=O)CC2)c2cccc(Cl)c2)CC1
IC50 [1]: 126 nM
Activity [2]: Non-toxic

CCN(C(=O)C1CCN(CCCN(C(=O)C2CCN(C(C)=O)CC2)c2cccc(Cl)c2)CC1)c1ccccc1
IC50 [1]: > 1000 nM
Activity [2]: Non-toxic

CCN(Cc1ccc(C#N)cc1)C(=O)C1CCN(CCCN(C(=O)C2CCN(C(C)=O)CC2)c2cccc(Cl)c2)CC1
IC50 [1]: 473 nM
Activity [2]: Non-toxic

CC(=O)N1CCC(C(=O)N(CCCN2CCC(C(=O)NCc3ccc(Cl)cc3)CC2)c2cccc(Cl)c2)CC1
IC50 [3]: 94.1 nM
IC50 [1]: 25.5 nM
Activity [2]: Non-toxic

CCN(CCc1ccc(F)cc1)C(=O)C1CCN(CCCN(C(=O)C2CCN(C(C)=O)CC2)c2cccc(Cl)c2)CC1
IC50 [1]: 152 nM
Activity [2]: Non-toxic

CC(=O)N1CCC(C(=O)N(CCCN2CCC(C(=O)NCc3ccc(C#N)cc3)CC2)c2cccc(Cl)c2)CC1
IC50 [1]: 75.3 nM
Activity [2]: Non-toxic

CCN(Cc1ccc(F)cc1)C(=O)C1CCN(CCCN(C(=O)C2CCN(C(C)=O)CC2)c2cccc(Cl)c2)CC1
IC50 [1]: 320 nM
Activity [2]: Non-toxic

CCN(C(=O)Cc1ccccc1)C1CCN(CCCN(C(=O)C2CCN(C(C)=O)CC2)c2cccc(Cl)c2)CC1
IC50 [14]: 7 nM
IC50 [1]: 252 nM

CCN(Cc1ccc(Cl)cc1)C(=O)C1CCN(CCCN(C(=O)C2CCN(C(C)=O)CC2)c2cccc(Cl)c2)CC1
IC50 [1]: 93.5 nM
Activity [2]: Non-toxic

CC(=O)N1CCC(C(=O)N(CCCN2CCC(C(=O)NCCc3ccc(Cl)cc3)CC2)c2cccc(Cl)c2)CC1
IC50 [1]: 86.7 nM
Activity [2]: Non-toxic

CCN(CCc1ccccc1)C(=O)C1CCN(CCCN(C(=O)C2CCN(C(C)=O)CC2)c2cccc(Cl)c2)CC1
IC50 [1]: 26.4 nM
Activity [2]: Non-toxic

— ChEMBL document CHEMBL3102803, “Design, synthesis, and biological evaluation of novel piperidine-4-carboxamide derivatives as potent CCR5 inhibitors” (Eur J Med Chem, 2014)
